Key:
Format in all cases: functional
Cricetinae gen. sp. = experiment: Concentration needed to achieve 50% kill of chinese hamster cells under oxygenated conditions on exposure for 2 hours; conditions: in Cricetulus griseus, read-out: ED50 (the source's name)
Outline: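 V-79 Chinese hamster monolayers in MEM with 15% fetal calf serum; ~200 cells plated, attached 2 h, then exposed to a range of drug concentrations for 2 h at 37 °C in air. Drug medium was replaced with fresh medium and cells incubated 6 days at 37 °C in 95% air/5% CO2. Colony formation was scored and the concentration giving 50% kill determined.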

[1] = Radiosensitizing effectivity evaluated as its ability to sensitize hypoxic Chinese hamster cells (V-79) towards ionizing radiation at 0.5 mM
Outline: (§1)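 Asynchronous V-79 monolayers in MEM with 15% fetal calf serum were exposed to drug at the maximum nontoxic level (1 mM or less). Cultures were made hypoxic by flushing with 95% N2/5% CO2 and irradiated at 400–3000 rad. Full survival curves were obtained, and the enhancement ratio was calculated as D0 of hypoxic controls divided by D0 of hypoxic drug-treated cells.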

[2] = Radiosensitizing effectivity evaluated as its ability to sensitize hypoxic Chinese hamster cells (V-79) towards ionizing radiation at 0.1 mM; outline: as §1
[3] = Radiosensitizing effectivity evaluated as its ability to sensitize hypoxic Chinese hamster cells (V-79) towards ionizing radiation at 1 mM; outline: as §1
[4] = Radiosensitizing effectivity evaluated as its ability to sensitize hypoxic Chinese hamster cells (V-79) towards ionizing radiation at 0.25 mM; outline: as §1

Compound `CC1Cn2c([N+](=O)[O-])cnc2O1` (centres undefined) has an EC50 (Cricetinae gen. sp.) of 620 µM and an Enhancement ratio [1] of 1.1.

Work on `CC1Cn2cc([N+](=O)[O-])nc2O1` (centres undefined) yielded an EC50 (Cricetinae gen. sp.) of 1500 µM and an Enhancement ratio [2] of 1.2.

Work on `O=[N+]([O-])c1cn2c(n1)OC(CO)C2` (centres undefined) yielded an EC50 (Cricetinae gen. sp.) of 2800 µM and an Enhancement ratio [3] of 1.

For `O=[N+]([O-])c1cn2c(n1)OC(CCl)C2` (centres undefined), the EC50 (Cricetinae gen. sp.) was 1300 µM and the Enhancement ratio [2] was 1.1.

Work on `COCC1Cn2cc([N+](=O)[O-])nc2O1` (centres undefined) yielded an EC50 (Cricetinae gen. sp.) of 1500 µM and an Enhancement ratio [2] of 1.1.

For `COCC(O)Cn1cc([N+](=O)[O-])nc1[N+](=O)[O-]` (centres undefined), the EC50 (Cricetinae gen. sp.) was 2200 µM, the Enhancement ratio [1] was 2.1 and the Enhancement ratio [2] was 1.8.

Work on `O=[N+]([O-])c1cnc2n1CC(CCl)O2` (centres undefined) yielded an EC50 (Cricetinae gen. sp.) of 610 µM and an Enhancement ratio [1] of 1.1.

For `COCC1Cn2c([N+](=O)[O-])cnc2O1` (centres undefined), the EC50 (Cricetinae gen. sp.) was 680 µM and the Enhancement ratio [3] was 1.

In the case of `O=[N+]([O-])c1cnc2n1CCO2`, the EC50 (Cricetinae gen. sp.) is reported as 1000 µM and the Enhancement ratio [4] is reported as 1.6.
